Laboratory results as given in ChEMBL document CHEMBL3739413, “Discovery of substituted-2,4-dimethyl-(naphthalene-4-carbonyl)amino-benzoic acid as potent and selective EP4 antagonists” (Bioorg Med Chem Lett, 2016).
Converted amounts (≈) assume the structure as drawn.

What was measured:
[1] = biological target: T1, Prostaglandin E2 receptor EP4 subtype (Homo sapiens, UniProt P35408); experiment: Antagonist activity at human EP4 receptor
[2] = biological target: T1, Prostaglandin E2 receptor EP4 subtype; experiment: Antagonist activity at human EP4 receptor in HEK293 cells assessed as inhibition of PGE2-induced cAMP accumulation; type: functional, cell-based
How it was run: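 HEK293 cells; functional readout was inhibition of PGE2-induced cAMP accumulation. IC50 reported ± SEM, with number of experiments.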

[3] = biological target: T1, Prostaglandin E2 receptor EP4 subtype; experiment: Antagonist activity at EP4 receptor in human whole blood assessed as reversal of inhibition of PGE2 mediated LPS-induced TNF alpha production pretreated for 30 mins using 3,3',5,5' tetramethylbiphenyl-4,4'-diamine substrate measured after 20 to 24 hrs by immunoassay; type: tissue-based
How it was run: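 Pooled heparinized blood from volunteer donors (no NSAIDs or celecoxib for 48 h, no glucocorticoids for 2 weeks). Compounds added in triplicate as 7-point curves from DMSO stocks at 100× final, preincubated 30 min at 37 °C under 5% CO2. Stimulated with LPS ± PGE2 (final 10 nM), incubated 20–24 h, plasma TNFα read by ELISA at A450–A650. IC50 from sigmoidal fit, reported as geometric mean ± SD.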

[4] = biological target: T1, Prostaglandin E2 receptor EP4 subtype; experiment: Potency index, ratio of IC50 for CJ-023423 to IC50 for test compound against EP4 receptor in human whole blood; type: tissue-based
[5] = Drug metabolism in rat hepatic microsomes incubated for 30 mins in presence of NADPH; type: ADME, Microsome; settings: liver microsomes, read-out: Drug metabolism
How it was run: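 Compound incubated 30 min with rat liver microsomes and NADPH; percent metabolized reported.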

[6] = Clearance in rat at 1 mg/kg, iv; type: ADME, organism-based; settings: in vivo
How it was run: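 Rat dosed intravenously at 1 mg/kg.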

[7] = Cmax in rat at 5 mg/kg, po; type: ADME, organism-based; design: dose 5 mg/kg, route oral; settings: in vivo
[8] = Tmax in rat at 5 mg/kg, po; type: ADME, organism-based; settings: in vivo
[9] = Oral bioavailability in rat at 5 mg/kg; type: ADME, organism-based; settings: in vivo
[10] = Ratio of Cmax in rat to IC50 for EP4 in human whole blood
[11] = Drug metabolism in rat hepatic microsomes; type: ADME, Microsome; settings: liver microsomes, read-out: Drug metabolism
[12] = Drug metabolism in human hepatic microsomes; type: ADME, Microsome; settings: liver microsomes, read-out: Drug metabolism
[13] = Aqueous solubility of the compound at pH 6; type: physicochemical; settings: aqueous medium
[14] = biological target: T2, Prostaglandin E2 receptor EP1 subtype (Homo sapiens, UniProt P34995); experiment: Antagonist activity at human EP1 receptor
T2 sequence (P34995 whole entry): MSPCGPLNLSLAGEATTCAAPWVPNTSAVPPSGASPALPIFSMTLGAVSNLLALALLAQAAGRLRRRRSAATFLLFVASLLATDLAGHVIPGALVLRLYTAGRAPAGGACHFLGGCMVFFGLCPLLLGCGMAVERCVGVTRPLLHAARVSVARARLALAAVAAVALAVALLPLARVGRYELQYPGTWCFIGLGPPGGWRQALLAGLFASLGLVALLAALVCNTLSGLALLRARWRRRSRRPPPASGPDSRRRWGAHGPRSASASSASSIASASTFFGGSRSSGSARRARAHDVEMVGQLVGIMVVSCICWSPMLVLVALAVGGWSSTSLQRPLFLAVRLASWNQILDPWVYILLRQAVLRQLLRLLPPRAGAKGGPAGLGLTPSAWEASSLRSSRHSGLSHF

[15] = biological target: Prostaglandin E2 receptor EP2 subtype (Homo sapiens, UniProt P43116); experiment: Antagonist activity at human EP2 receptor
[16] = biological target: T3, Prostaglandin E2 receptor EP3 subtype (Homo sapiens, UniProt P43115); experiment: Antagonist activity at human EP3 receptor
T3 sequence (P43115 whole entry): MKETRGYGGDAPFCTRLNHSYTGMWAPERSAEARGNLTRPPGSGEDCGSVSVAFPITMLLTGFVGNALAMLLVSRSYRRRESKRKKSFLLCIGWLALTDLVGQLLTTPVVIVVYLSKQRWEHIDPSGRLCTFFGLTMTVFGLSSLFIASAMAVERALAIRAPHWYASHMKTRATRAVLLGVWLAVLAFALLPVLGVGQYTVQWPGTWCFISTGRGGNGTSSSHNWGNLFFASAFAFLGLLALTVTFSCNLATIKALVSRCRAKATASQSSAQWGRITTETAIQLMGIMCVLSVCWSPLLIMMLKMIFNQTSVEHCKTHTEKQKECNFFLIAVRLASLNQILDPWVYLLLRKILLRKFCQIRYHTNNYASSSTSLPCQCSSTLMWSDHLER

Cytochrome P450 1A2 = biological target: T4, Cytochrome P450 1A2 (Homo sapiens, UniProt P05177); experiment: Inhibition of CYP1A2 (unknown origin); type: ADME
T4 sequence (P05177 whole entry): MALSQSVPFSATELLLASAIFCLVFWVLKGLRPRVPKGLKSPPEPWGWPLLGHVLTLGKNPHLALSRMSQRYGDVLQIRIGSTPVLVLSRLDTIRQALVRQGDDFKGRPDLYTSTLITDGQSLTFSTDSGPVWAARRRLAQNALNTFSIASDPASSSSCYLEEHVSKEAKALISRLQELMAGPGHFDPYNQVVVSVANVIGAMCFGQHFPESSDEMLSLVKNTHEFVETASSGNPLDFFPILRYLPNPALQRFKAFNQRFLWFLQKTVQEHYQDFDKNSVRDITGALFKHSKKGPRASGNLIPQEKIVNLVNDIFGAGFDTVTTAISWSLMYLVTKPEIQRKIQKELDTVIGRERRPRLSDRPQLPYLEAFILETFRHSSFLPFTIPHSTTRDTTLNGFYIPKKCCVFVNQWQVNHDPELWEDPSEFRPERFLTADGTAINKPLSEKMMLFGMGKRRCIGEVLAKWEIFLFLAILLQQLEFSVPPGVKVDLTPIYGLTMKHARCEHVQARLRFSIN

Cytochrome P450 2B6 = biological target: T5, Cytochrome P450 2B6 (Homo sapiens, UniProt P20813); experiment: Inhibition of CYP2B6 (unknown origin); type: ADME
T5 sequence (P20813 whole entry): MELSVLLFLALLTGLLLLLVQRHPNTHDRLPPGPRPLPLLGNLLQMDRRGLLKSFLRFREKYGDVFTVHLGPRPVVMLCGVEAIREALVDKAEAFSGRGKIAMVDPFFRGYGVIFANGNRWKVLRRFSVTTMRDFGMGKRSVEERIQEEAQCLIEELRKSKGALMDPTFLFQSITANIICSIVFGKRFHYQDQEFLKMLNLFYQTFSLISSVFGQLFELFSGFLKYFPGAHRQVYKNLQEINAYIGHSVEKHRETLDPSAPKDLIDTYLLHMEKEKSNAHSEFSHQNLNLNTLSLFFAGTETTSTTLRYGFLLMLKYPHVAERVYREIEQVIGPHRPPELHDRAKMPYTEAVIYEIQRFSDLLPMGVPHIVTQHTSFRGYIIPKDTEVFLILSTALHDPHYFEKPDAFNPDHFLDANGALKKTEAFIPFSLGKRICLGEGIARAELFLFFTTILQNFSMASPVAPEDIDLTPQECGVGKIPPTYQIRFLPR

Cytochrome P450 2C19 = Cytochrome P450 2C19 (Homo sapiens, UniProt P33261); experiment: Inhibition of CYP2C19 (unknown origin); type: ADME
Cytochrome P450 2C8 = biological target: T6, Cytochrome P450 2C8 (Homo sapiens, UniProt P10632); experiment: Inhibition of CYP2C8 (unknown origin); type: ADME
T6 sequence (P10632 whole entry): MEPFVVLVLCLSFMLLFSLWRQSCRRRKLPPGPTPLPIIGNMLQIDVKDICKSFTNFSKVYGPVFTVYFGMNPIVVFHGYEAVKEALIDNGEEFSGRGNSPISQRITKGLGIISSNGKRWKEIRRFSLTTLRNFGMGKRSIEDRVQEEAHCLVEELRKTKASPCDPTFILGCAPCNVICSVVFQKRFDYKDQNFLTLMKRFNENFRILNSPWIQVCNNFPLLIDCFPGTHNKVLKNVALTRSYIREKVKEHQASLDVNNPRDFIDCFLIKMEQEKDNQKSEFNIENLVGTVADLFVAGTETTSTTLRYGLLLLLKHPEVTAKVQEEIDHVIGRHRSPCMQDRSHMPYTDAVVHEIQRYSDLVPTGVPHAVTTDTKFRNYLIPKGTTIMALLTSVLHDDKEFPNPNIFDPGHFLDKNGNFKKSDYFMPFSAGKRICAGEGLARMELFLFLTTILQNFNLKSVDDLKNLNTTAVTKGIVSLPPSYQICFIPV

Cytochrome P450 2C9 = Cytochrome P450 2C9 (Homo sapiens, UniProt P11712); experiment: Inhibition of CYP2C9 (unknown origin); type: ADME
Cytochrome P450 2D6 = Cytochrome P450 2D6 (Homo sapiens, UniProt P10635); experiment: Inhibition of CYP2D6 (unknown origin); type: ADME
Cytochrome P450 3A4 = Cytochrome P450 3A4 (Homo sapiens, UniProt P08684); experiment: Inhibition of CYP3A4 (unknown origin); type: ADME
Cytochrome P450 3A4, sequence (P08684 whole entry): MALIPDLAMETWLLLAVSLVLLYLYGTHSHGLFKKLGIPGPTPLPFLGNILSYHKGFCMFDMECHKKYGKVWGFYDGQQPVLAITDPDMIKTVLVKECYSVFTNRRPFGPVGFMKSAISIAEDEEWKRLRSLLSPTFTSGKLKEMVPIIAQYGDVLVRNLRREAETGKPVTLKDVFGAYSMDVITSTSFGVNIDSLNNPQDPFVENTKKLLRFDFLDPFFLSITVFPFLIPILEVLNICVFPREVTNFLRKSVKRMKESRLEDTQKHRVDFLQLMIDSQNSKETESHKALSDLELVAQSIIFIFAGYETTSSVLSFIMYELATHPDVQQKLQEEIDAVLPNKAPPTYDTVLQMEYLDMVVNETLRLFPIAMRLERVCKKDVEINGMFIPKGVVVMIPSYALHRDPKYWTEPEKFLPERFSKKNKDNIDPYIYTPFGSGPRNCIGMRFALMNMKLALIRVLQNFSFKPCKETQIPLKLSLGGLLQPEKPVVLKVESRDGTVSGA

T1 sequence (P35408 whole entry): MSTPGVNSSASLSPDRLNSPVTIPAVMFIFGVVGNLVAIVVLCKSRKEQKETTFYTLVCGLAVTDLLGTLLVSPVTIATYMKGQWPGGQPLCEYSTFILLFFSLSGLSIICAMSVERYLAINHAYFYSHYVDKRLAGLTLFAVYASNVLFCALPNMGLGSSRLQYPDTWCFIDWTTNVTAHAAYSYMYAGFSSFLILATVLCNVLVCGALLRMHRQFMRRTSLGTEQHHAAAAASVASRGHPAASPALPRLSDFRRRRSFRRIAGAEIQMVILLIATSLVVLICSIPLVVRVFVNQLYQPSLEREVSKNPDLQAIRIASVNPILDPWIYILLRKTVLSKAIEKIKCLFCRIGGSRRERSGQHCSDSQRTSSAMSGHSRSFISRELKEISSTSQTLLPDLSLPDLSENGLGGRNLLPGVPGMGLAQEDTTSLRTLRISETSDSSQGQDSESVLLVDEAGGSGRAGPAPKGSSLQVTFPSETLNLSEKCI
Prostaglandin E2 receptor EP2 subtype, sequence (P43116 whole entry): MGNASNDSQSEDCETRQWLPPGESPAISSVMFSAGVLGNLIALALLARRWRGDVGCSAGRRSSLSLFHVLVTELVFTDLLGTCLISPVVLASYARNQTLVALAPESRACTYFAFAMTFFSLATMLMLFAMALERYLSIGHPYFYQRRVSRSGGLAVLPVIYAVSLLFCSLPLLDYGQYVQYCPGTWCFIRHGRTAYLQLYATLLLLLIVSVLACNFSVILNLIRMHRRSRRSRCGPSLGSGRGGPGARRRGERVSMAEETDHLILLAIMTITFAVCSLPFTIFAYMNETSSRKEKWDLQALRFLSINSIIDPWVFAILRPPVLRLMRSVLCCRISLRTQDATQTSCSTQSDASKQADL
Cytochrome P450 2C19, sequence (P33261 whole entry): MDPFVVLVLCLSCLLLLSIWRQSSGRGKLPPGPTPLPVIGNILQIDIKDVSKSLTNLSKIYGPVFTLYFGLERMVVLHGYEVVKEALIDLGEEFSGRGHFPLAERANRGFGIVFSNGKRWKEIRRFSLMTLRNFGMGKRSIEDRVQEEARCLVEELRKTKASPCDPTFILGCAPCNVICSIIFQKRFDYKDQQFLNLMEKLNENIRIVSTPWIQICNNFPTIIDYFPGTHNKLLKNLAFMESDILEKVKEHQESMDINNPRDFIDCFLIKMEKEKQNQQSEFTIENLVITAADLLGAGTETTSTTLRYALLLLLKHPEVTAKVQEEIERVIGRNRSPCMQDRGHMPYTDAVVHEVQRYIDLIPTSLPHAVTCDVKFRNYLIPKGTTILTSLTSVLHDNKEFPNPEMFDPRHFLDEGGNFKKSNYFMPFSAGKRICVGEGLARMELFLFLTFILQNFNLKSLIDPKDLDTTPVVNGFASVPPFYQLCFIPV
Cytochrome P450 2D6, sequence (P10635 whole entry): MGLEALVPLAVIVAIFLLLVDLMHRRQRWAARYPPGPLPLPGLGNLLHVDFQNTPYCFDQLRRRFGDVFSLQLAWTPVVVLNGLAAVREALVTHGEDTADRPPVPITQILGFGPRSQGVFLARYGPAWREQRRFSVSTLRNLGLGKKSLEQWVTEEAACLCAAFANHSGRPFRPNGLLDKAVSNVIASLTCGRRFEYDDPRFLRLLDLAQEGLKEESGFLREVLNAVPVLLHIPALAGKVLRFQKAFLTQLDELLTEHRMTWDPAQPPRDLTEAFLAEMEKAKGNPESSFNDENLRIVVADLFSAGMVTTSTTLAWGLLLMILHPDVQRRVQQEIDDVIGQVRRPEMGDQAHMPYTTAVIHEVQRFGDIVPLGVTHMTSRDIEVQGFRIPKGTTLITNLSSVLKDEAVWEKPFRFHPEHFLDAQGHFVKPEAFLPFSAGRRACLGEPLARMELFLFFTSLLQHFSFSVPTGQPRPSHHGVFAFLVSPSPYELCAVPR
Cytochrome P450 2C9, sequence (P11712 whole entry): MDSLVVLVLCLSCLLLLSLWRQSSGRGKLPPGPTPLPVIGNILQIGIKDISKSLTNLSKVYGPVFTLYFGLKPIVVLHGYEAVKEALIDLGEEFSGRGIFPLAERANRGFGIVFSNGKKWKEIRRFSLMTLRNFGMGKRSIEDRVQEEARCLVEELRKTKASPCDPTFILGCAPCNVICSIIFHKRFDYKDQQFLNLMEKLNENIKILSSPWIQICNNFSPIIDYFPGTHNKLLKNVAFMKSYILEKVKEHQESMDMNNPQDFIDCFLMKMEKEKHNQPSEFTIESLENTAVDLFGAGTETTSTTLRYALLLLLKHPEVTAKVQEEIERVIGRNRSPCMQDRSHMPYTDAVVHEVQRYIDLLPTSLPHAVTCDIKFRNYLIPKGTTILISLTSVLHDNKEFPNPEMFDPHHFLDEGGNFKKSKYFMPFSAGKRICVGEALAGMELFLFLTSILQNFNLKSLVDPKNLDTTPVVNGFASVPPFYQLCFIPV

`Cc1ccc(C(=O)O)c(C)c1NC(=O)c1cc(-c2cccc(CO)c2)cc2ccccc12` gave a Ki [1] of 1.98 nM, an IC50 [2] of 2.42 nM and an IC50 [3] of 6.2 nM. For the same molecule, the Ratio IC50 [4] was over 250, the metabolised at 0.5 h [5] was under 1% and the clearance [6] was 23.8 mL/min/kg. The Cmax [7] was 85.7 ng/mL, the Tmax [8] was 15 min and the bioavailability [9] was 6%. For the same molecule, the Ratio [10] was 33.
In the case of `Cc1ccc(C(=O)O)c(C)c1NC(=O)c1cc(-c2ccccc2)cc2ccccc12`, the Ki [1] is reported as 6.72 nM, the IC50 [2] is reported as 5.65 nM and the IC50 [3] is reported as 577 nM.
With `CCc1nc2c(C)nc(C)cc2n1-c1ccc(CCNC(=O)NS(=O)(=O)c2ccc(C)cc2)cc1` [GRAPIPRANT] the IC50 [3] was 1520 nM, the metabolised [11] was 5% and the metabolised [12] was 2%. It also gave a solubility [13] of 977 µg/mL (≈ 1990 µM).
With `Cc1ccc(C(=O)O)c(C)c1NC(=O)c1cc(-c2cccc(Cl)c2)cc2ccccc12` the Ki [1] was 3.49 nM, the IC50 [2] was 3.62 nM and the IC50 [3] was 243 nM. For the same molecule, the metabolised at 0.5 h [5] was 7%, the clearance [6] was 1.9 mL/min/kg and the Cmax [7] was 10900 ng/mL. For the same molecule, the Tmax [8] was 60 min, the bioavailability [9] was 100% and the Ratio [10] was 104. For the same molecule, the IC50 [14] was over 25000 nM, the Ki [14] was over 19500 nM and the IC50 [15] was 3700 nM. For the same molecule, the Ki [15] was 2800 nM, the IC50 [16] was over 25000 nM and the Ki [16] was over 17500 nM. The IC50 (Cytochrome P450 1A2) was over 10000 nM, the IC50 (Cytochrome P450 2B6) was over 10000 nM and the IC50 (Cytochrome P450 2C19) was over 10000 nM. For the same molecule, the IC50 (Cytochrome P450 2C8) was over 10000 nM, the IC50 (Cytochrome P450 2C9) was over 10000 nM and the IC50 (Cytochrome P450 2D6) was over 10000 nM. The IC50 (Cytochrome P450 3A4) was over 10000 nM.
Molecule `Cc1ccc(C(=O)O)c(C)c1NC(=O)c1cc(-c2cccc(CO)c2)nc2ccccc12` has a Ki [1] of 17 nM, an IC50 [2] of 5.2 nM and an IC50 [3] of 312 nM. It also gave a Ratio IC50 [4] of over 5.
For `Cc1cc(C(=O)O)cc(C)c1NC(=O)c1cc(-c2ccccc2)nc2ccccc12`, the Ki [1] was 39.2 nM, the IC50 [2] was 11.2 nM and the IC50 [3] was 1980 nM.
`Cc1cc(C(=O)O)cc(C)c1NC(=O)c1cc(-c2cccc(CO)c2)nc2ccccc12` showed a Ki [1] of 52.3 nM, an IC50 [2] of 3.08 nM and an IC50 [3] of 501 nM. It also gave a metabolised at 0.5 h [5] of under 1%, a clearance [6] of 59.6 mL/min/kg and a Cmax [7] of 42.3 ng/mL. It also gave a Tmax [8] of 15 min, a bioavailability [9] of 3% and a Ratio [10] of 0.2.
With `Cc1cc(C(=O)O)cc(C)c1NC(=O)c1cc(-c2cccc(CO)c2)cc2ccccc12` the Ki [1] was 3.54 nM, the IC50 [2] was 1.11 nM and the IC50 [3] was 136 nM.
Work on `Cc1cccc(C)c1NC(=O)c1cc(-c2ccccc2)nc2ccccc12` yielded a Ki [1] of 512 nM, an IC50 [2] of 128 nM and an IC50 [3] of over 30000 nM. It also gave a metabolised [11] of 64%, a metabolised [12] of 71% and a solubility [13] of under 1 µg/mL.
`Cc1cccc(C)c1NC(=O)c1cc(-c2ccc(C(=O)O)cc2)nc2ccccc12` gave a Ki [1] of over 19200 nM, an IC50 [2] of over 25000 nM and an IC50 [3] of over 30000 nM.
For `Cc1cc(C(=O)O)cc(C)c1NC(=O)c1cc(-c2ccccc2)cc2ccccc12`, the Ki [1] was 8.04 nM, the IC50 [2] was 3.48 nM and the IC50 [3] was 623 nM.
